Measurements published in ChEMBL document CHEMBL1136930, “Doubly loaded cycloSaligenyl-pronucleotides - 5,5'-Bis-(cycloSaligenyl-2',3'-dideoxy-2',3'-didehydrothymidine monophosphates)” (J Med Chem, 2009).
Each block holds one compound with its values, some of them ahead of it.

What was measured:
[1] = Chemical stability assessed as hydrolysis half life by HPLC analysis; format: physicochemical
[2] = Chemical stability assessed as hydrolysis half life in aqueous phosphate buffer saline at pH 7.3 by HPLC analysis; format: physicochemical; conditions: for t1/2: buffer; for half-life: aqueous phosphate buffered saline
[3] = tested on: Human immunodeficiency virus 2; test: Antiviral activity against HIV2 in thymidine kinase deficient human CEM cells assessed as virus-induced cytopathic effect after 4 to 5 days by microscopy; format: functional, organism-based, CCRF-CEM
In short: (§1)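 50% effective concentration against HIV in wild-type or thymidine kinase-deficient CEM T-lymphocytes, reported as the mean of two to three independent experiments.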

[4] = tested on: Human immunodeficiency virus 2; test: Antiviral activity against HIV2 in wild type human CEM cells assessed as virus-induced cytopathic effect after 4 to 5 days by microscopy; format: functional, organism-based, CCRF-CEM; in short: as §1
[5] = tested on: Human immunodeficiency virus 1; test: Antiviral activity against HIV1 in wild type human CEM cells assessed as virus-induced cytopathic effect after 4 to 5 days by microscopy; format: functional, organism-based, CCRF-CEM; in short: as §1
[6] = Ratio of hydrolysis half life in aqueous phosphate buffer saline at pH 7.3 to hydrolysis half life in RPMI-1640 culture medium at pH 7.6 in presence 10% heat-inactivated fetal calf serum; format: ADME
[7] = Chemical stability assessed as hydrolysis half life in aqueous phosphate buffer saline at pH 7.6 by HPLC analysis; format: physicochemical; conditions: for t1/2: buffer; for half-life: aqueous phosphate buffered saline
[8] = (§2) Cytostatic activity against wild type human CEM cells; format: cell-based, CCRF-CEM; conditions: wild type CEM (CCRF-CEM) cells
In short: (§3)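 50% cytostatic concentration measured in wild-type CEM T-lymphocyte cultures.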

[9] = Chemical stability assessed as half life of hydrolysis in RPMI-1640 culture medium at pH 7.6 in presence 10% heat-inactivated fetal calf serum by HPLC analysis; format: physicochemical; conditions: cattle; for t1/2: serum
[10] = Ratio of hydrolysis half life in RPMI-1640 culture medium at pH 7.6 in presence 10% heat-inactivated fetal calf serum to hydrolysis half life in aqueous phosphate buffer saline at pH 7.6; format: ADME; conditions: cattle
CCRF-CEM = test: as §2; format: cell-based; conditions: ccrf-cem; in short: as §3
[11] = Human immunodeficiency virus 2, CCRF-CEM
[12] = Human immunodeficiency virus 1, CCRF-CEM

Structure (SMILES): Cc1cccc2c1OP(=O)(OC[C@@H]1C=C[C@H](n3cc(C)c(=O)[nH]c3=O)O1)OC2 (some centres undefined)
half-life [1]: 15 h

Structure (SMILES): Cc1cn([C@H]2C=C[C@@H](COP3(=O)OCc4cccc(-c5cccc6c5OP(=O)(OC[C@@H]5C=C[C@H](n7cc(C)c(=O)[nH]c7=O)O5)OC6)c4O3)O2)c(=O)[nH]c1=O (some centres undefined)
t1/2 [2]: 8.2 h

Structure (SMILES): Cc1cn([C@H]2C=C[C@@H](COP3(=O)OCc4cc(-c5ccc6c(c5)COP(=O)(OC[C@@H]5C=C[C@H](n7cc(C)c(=O)[nH]c7=O)O5)O6)ccc4O3)O2)c(=O)[nH]c1=O (some centres undefined)
EC50 ([3]; ccrf-cem): 7.5 µM
t1/2 [2]: 1.7 h
EC50 [4, 11]: 0.62 µM
EC50 [5, 12]: 0.51 µM
Ratio [6]: 2
t1/2 [7]: 0.5 h
CC50 [8]: 115 µM
t1/2 [9]: 0.8 h

EC50 [3, 11]: 6.9 µM
EC50 [4, 11]: 7.9 µM
EC50 [5, 12]: 7.9 µM
Structure (SMILES): CC(C)(C)c1cc(-c2cc(CO)c(O)c(C(C)(C)C)c2)cc(CO)c1O
CC50 [8]: 20 µM

EC50 [3, 11]: 18 µM
EC50 [4, 11]: 117 µM
EC50 [5, 12]: 99 µM
Structure (SMILES): OCc1cc(-c2ccc(O)c(CO)c2)ccc1O
CC50 [8]: > 250 µM

Structure (SMILES): Cc1cn([C@H]2C=C[C@@H](COP3(=O)OCc4cc(-c5ccc(O)c(CO)c5)ccc4O3)O2)c(=O)[nH]c1=O (some centres undefined)
EC50 [3, 11]: 3.7 µM
half-life [2]: 2.2 h
EC50 [4, 11]: 0.91 µM
EC50 [5, 12]: 0.73 µM
half-life [7]: 2 h
CC50 [8]: 82 µM
half-life [9]: 2.1 h

Structure (SMILES): Cc1cn([C@H]2C=C[C@@H](COP3(=O)OCc4cc(-c5ccccc5)ccc4O3)O2)c(=O)[nH]c1=O (some centres undefined)
half-life [1]: 3.1 h

EC50 [3, 11]: > 50 µM
EC50 [4, 11]: > 50 µM
EC50 [5, 12]: 20 µM
Structure (SMILES): Cc1cc(-c2cc(C)c(O)c(CO)c2)cc(CO)c1O
CC50 [8]: 96 µM

Structure (SMILES): Cc1cc(-c2cc(C)c3c(c2)COP(=O)(OC[C@@H]2C=C[C@H](n4cc(C)c(=O)[nH]c4=O)O2)O3)cc2c1OP(=O)(OC[C@@H]1C=C[C@H](n3cc(C)c(=O)[nH]c3=O)O1)OC2 (some centres undefined)
EC50 [3, 11]: 0.85 µM
half-life [2]: 2.2 h
EC50 [4, 11]: 0.83 µM
EC50 [5, 12]: 0.4 µM
half-life [7]: 2.3 h
CC50 [8]: 64 µM
half-life [9]: 2.3 h

Structure (SMILES): Cc1cn([C@H]2C=C[C@@H](COP3(=O)OCc4cc(-c5cc6c(c(C(C)(C)C)c5)OP(=O)(OC[C@@H]5C=C[C@H](n7cc(C)c(=O)[nH]c7=O)O5)OC6)cc(C(C)(C)C)c4O3)O2)c(=O)[nH]c1=O (some centres undefined)
EC50 [3, 11]: 2.9 µM
half-life [2]: 4.7 h
EC50 [4, 11]: 1.3 µM
EC50 [5, 12]: 0.88 µM
half-life [7]: 4.1 h
CC50 [8]: 20 µM
Ratio [10]: 2
half-life [9]: 8.3 h

Structure (SMILES): Cc1cn([C@H]2C=C[C@@H](COP3(=O)OCc4cccc(-c5cccc6c5OP(=O)(OC[C@@H]5C=C[C@H](n7cc(C)c(=O)[nH]c7=O)O5)OC6)c4O3)O2)c(=O)[nH]c1=O (single isomer, unassigned; form 1)
t1/2 [2]: 3.2 h

Structure (SMILES): Cc1cn([C@H]2C=C[C@@H](COP3(=O)OCc4cc(-c5ccc6c(c5)COP(=O)(OC[C@@H]5C=C[C@H](n7cc(C)c(=O)[nH]c7=O)O5)O6)ccc4O3)O2)c(=O)[nH]c1=O (single isomer, unassigned; form 1)
EC50 ([3]; ccrf-cem): 4.4 µM
t1/2 [2]: 1 h
EC50 ([4]; ccrf-cem): 1.2 µM
EC50 ([5]; ccrf-cem): 0.46 µM
t1/2 [7]: 0.4 h
CC50 (CCRF-CEM): 107 µM
t1/2 [9]: 0.6 h

Structure (SMILES): Cc1cn([C@H]2C=C[C@@H](COP3(=O)OCc4cc(-c5cc6c(c(C(C)(C)C)c5)OP(=O)(OC[C@@H]5C=C[C@H](n7cc(C)c(=O)[nH]c7=O)O5)OC6)cc(C(C)(C)C)c4O3)O2)c(=O)[nH]c1=O (single isomer, unassigned; form 1)
EC50 ([3]; ccrf-cem): 2.8 µM
t1/2 [2]: 4.3 h
EC50 ([4]; ccrf-cem): 1.6 µM
EC50 ([5]; ccrf-cem): 0.81 µM
t1/2 [7]: 3.9 h
CC50 (CCRF-CEM): 18 µM
t1/2 [9]: 7.9 h

Structure (SMILES): Cc1cn([C@H]2C=C[C@@H](COP3(=O)OCc4cccc(-c5cccc6c5OP(=O)(OC[C@@H]5C=C[C@H](n7cc(C)c(=O)[nH]c7=O)O5)OC6)c4O3)O2)c(=O)[nH]c1=O (single isomer, unassigned; form 2)
t1/2 [2]: 8.5 h

Structure (SMILES): Cc1cn([C@H]2C=C[C@@H](COP3(=O)OCc4cc(-c5ccc6c(c5)COP(=O)(OC[C@@H]5C=C[C@H](n7cc(C)c(=O)[nH]c7=O)O5)O6)ccc4O3)O2)c(=O)[nH]c1=O (single isomer, unassigned; form 2)
EC50 ([3]; ccrf-cem): 3.3 µM
t1/2 [2]: 3.3 h
EC50 ([5]; ccrf-cem): 0.47 µM
half-life [7]: 0.7 h
CC50 (CCRF-CEM): 78 µM
half-life [9]: 1 h

Structure (SMILES): Cc1cn([C@H]2C=C[C@@H](COP3(=O)OCc4cc(-c5cc6c(c(C(C)(C)C)c5)OP(=O)(OC[C@@H]5C=C[C@H](n7cc(C)c(=O)[nH]c7=O)O5)OC6)cc(C(C)(C)C)c4O3)O2)c(=O)[nH]c1=O (single isomer, unassigned; form 2)
EC50 ([3]; ccrf-cem): 3.2 µM
t1/2 [2]: 4.7 h
EC50 ([4]; ccrf-cem): 1 µM
EC50 ([5]; ccrf-cem): 0.49 µM
t1/2 [7]: 4.1 h
CC50 (CCRF-CEM): 19 µM
t1/2 [9]: 8 h

Structure (SMILES): Cc1cn([C@H]2C=C[C@@H](COP3(=O)OCc4cc(-c5cc6c(c(C(C)(C)C)c5)OP(=O)(OC[C@@H]5C=C[C@H](n7cc(C)c(=O)[nH]c7=O)O5)OC6)cc(C(C)(C)C)c4O3)O2)c(=O)[nH]c1=O (single isomer, unassigned; form 3)
EC50 ([3]; ccrf-cem): 2.6 µM
t1/2 [2]: 5.3 h
EC50 ([4]; ccrf-cem): 2 µM
EC50 ([5]; ccrf-cem): 0.86 µM
t1/2 [7]: 4.4 h
t1/2 [9]: 9.1 h

EC50 [3, 11]: 29 µM
EC50 [4, 11]: 0.79 µM
EC50 [5, 12]: 0.56 µM
Structure (SMILES): Cc1cn([C@H]2C=C[C@@H](CO)O2)c(=O)[nH]c1=O [STAVUDINE]
CC50 [8]: > 250 µM
